# The source made the active and inactive calls. The calls are words filed in the database; no cut-off is given here.
# Key:
# Mus musculus [1] = assay: Antiallergic activity in house dust mite-induced allergic airway disease BALB/c mouse model assessed as reduction in airway inflammation at 1 mg/kg, ip qd after 17 days; format: functional, organism-based; parameters: dose 1 mg/kg
# [2] = target: T1, Prostaglandin D2 receptor 2 (Homo sapiens, UniProt Q9Y5Y4); assay: Antagonist activity at human recombinant CRTh2 expressed in CHO-K1 cells by cAMP TR FRET assay; format: functional, cell-based
# T1 sequence (Q9Y5Y4 whole entry): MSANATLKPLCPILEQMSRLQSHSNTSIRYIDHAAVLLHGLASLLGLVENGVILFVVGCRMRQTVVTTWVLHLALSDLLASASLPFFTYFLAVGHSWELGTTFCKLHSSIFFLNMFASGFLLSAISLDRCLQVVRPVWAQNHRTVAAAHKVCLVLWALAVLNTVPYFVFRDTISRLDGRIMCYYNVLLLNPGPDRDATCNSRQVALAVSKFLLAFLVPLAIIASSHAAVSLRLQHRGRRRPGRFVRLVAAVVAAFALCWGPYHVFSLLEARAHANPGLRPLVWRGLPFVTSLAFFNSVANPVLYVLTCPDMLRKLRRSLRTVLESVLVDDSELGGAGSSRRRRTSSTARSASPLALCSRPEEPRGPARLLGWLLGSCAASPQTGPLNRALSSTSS
# Mus musculus [3] = assay: Antiallergic inflammatory activity in oxazolone induced contact hypersensitivity mouse model assessed as reduction ear swelling at 3 mg/kg, po prior to oxazolone and 7 hrs post challenge measured after 24 hrs; format: functional
# Outline: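 Mice sensitized on the shaved abdomen with 2% oxazolone in ethanol one week before challenge. Dosed orally 1 h before the left ear was challenged with 10 μL of 2% oxazolone (ethanol on the right ear as control), then redosed 7 h after challenge. Ear thickness measured by micrometer; swelling taken as 24 h post-challenge minus pre-challenge thickness. Unpaired t test.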
# Rattus norvegicus [4] = species on record: Rattus norvegicus; assay: Clearance in rat; details: in vivo
# Rattus norvegicus [5] = assay: Oral bioavailability in rat; details: in vivo
# [6] = Clearance in rat at 2 mg/kg, iv and 10 mg/kg, po; format: ADME, organism-based; details: in vivo
# [7] = Oral bioavailability in rat at 10 mg/kg; format: ADME, organism-based; details: in vivo
# [8] = Metabolic clearance in rat hepatocytes measured per 10^6 cells; format: ADME, cell-based, Hepatocyte; details: read-out: CLH
# [9] = Metabolic clearance in monkey hepatocytes measured per 10^6 cells; format: ADME, cell-based, Macaca mulatta, Hepatocyte; details: rhesus monkey, read-out: CLH
# [10] = Metabolic clearance in dog hepatocytes measured per 10^6 cells; format: ADME, cell-based, Canis lupus familiaris, Hepatocyte; details: read-out: CLH
# Hepatocyte [11] = assay: In vitro intrinsic biliary clearance in sandwich cultured human hepatocytes measured; format: ADME, cell-based, Bile
# Outline: (§1)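 Sandwich-cultured hepatocytes incubated with substrate at 1–50 μM (rat) or 1–10 μM (human), with and without Ca2+. Biliary excretion taken as the difference in cellular accumulation between the two conditions. Intrinsic biliary clearance calculated as amount excreted into bile divided by substrate concentration over time.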
# Rattus norvegicus [12] = assay: In vivo intrinsic biliary clearance in rat; format: ADME, organism-based, Bile
# Hepatocyte [13] = assay: In vitro intrinsic biliary clearance in sandwich cultured rat hepatocytes measured; format: ADME, cell-based, Bile; outline: as §1
# [14] = Drug excretion in dog feces assessed as drug recovery at 5 mg/kg, iv measured after 24 hrs by LC-MS analysis; format: ADME, organism-based, Canis lupus familiaris; parameters: dose 5 mg/kg, route intravenous; details: faeces, read-out: Drug recovery
# Outline: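 Dogs given a single intravenous dose of 5 mg/kg; unchanged parent drug measured in the feces.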
# [15] = Drug excretion in rat bile assessed as drug recovery at 5 mg/kg, iv measured after 24 hrs by LC-MS analysis; format: ADME, organism-based; parameters: dose 5 mg/kg, route intravenous; details: read-out: Drug recovery
# Outline: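 Bile duct-cannulated rats given a single iv dose of 5 mg/kg; parent drug recovered in bile and urine over 24 h.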
# [16] = Oral bioavailability in monkey at 10 mg/kg; format: ADME, organism-based, Macaca mulatta; details: rhesus monkey, in vivo
# [17] = Plasma clearance in rat at 5 mg/kg, iv measured after 24 hrs by LC-MS analysis; format: ADME, organism-based; parameters: dose 5 mg/kg, route intravenous
# Outline: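 Bile duct-cannulated rats received a single iv dose of 5 mg/kg. Average plasma clearance was determined, and parent drug was quantified in bile and urine collected over 24 h.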
# [18] = Oral bioavailability in dog at 10 mg/kg; format: ADME, organism-based, Canis lupus familiaris; details: in vivo
# [19] = Cmax in dog at 10 mg/kg, po; format: ADME, organism-based, Canis lupus familiaris; parameters: dose 10 mg/kg, route oral; details: in vivo
# Outline: (§2)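 Single intravenous dose of 2 mg/kg and single oral dose of 10 mg/kg, given separately, in rat, dog and monkey. Clearance and half-life taken from the iv arm; Cmax from the oral arm.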
# [20] = Cmax in monkey at 10 mg/kg, po; format: ADME, organism-based, Macaca mulatta; parameters: dose 10 mg/kg, route oral; details: rhesus monkey, in vivo; outline: as §2
# [21] = Volume of distribution at steady state in monkey at 2 mg/kg, iv; format: ADME, organism-based, Macaca mulatta; parameters: dose 2 mg/kg, route intravenous; details: rhesus monkey, in vivo, read-out: Vdss
# [22] = Volume of distribution at steady state in dog at 2 mg/kg, iv; format: ADME, organism-based, Canis lupus familiaris; parameters: dose 2 mg/kg, route intravenous; details: in vivo, read-out: Vdss
# [23] = Half life in dog at 2 mg/kg, iv; format: ADME, organism-based, Canis lupus familiaris; parameters: dose 2 mg/kg, route intravenous; details: in vivo; outline: as §2
# [24] = Half life in monkey at 2 mg/kg, iv; format: ADME, organism-based, Macaca mulatta; parameters: dose 2 mg/kg, route intravenous; details: rhesus monkey, in vivo; outline: as §2
# [25] = Clearance in monkey at 2 mg/kg, iv; format: ADME, organism-based, Macaca mulatta; parameters: dose 2 mg/kg, route intravenous; details: rhesus monkey, in vivo; outline: as §2
# [26] = Clearance in dog at 2 mg/kg, iv; format: ADME, organism-based, Canis lupus familiaris; parameters: dose 2 mg/kg, route intravenous; details: in vivo; outline: as §2
smiles,measurement,setting,value
C[C@@H]1C[C@H]2[C@@H]3CCC4=CC(=O)C=C[C@]4(C)[C@@]3(F)[C@@H](O)C[C@]2(C)[C@@]1(O)C(=O)CO,inhibition,Mus musculus [1],Active
Cc1c(-c2ccc(=O)n(CC(F)(F)F)c2)c2cc(Cl)ccc2n1CC(=O)O,IC50,[2],148 nM
Cc1c(-c2cn(CC(F)(F)F)c(=O)c3ccccc23)c2cc(F)ccc2n1CC(=O)O,inhibition in vivo at 3 mg/kg,Mus musculus [3],32.8%
same,clearance,Rattus norvegicus [4],20 mL/min/kg
same,bioavailability,Rattus norvegicus [5],35%
Cc1c(Cc2ccc(=O)n(Cc3ccc(F)cc3F)c2)c2cc(F)ccc2n1CC(=O)O,clearance,[6],32 mL/min/kg
same,IC50,[2],4 nM
same,bioavailability,[7],4%
Cc1c(-c2ccc(=O)n(C(C)C)c2)c2cc(Cl)ccc2n1CC(=O)O,IC50,[2],195 nM
Cc1c(Cc2ccc(=O)n(CC(F)(F)F)n2)c2cc(F)ccc2n1CC(=O)O,IC50,[2],18 nM
Cc1c(-c2ccc(=O)n(Cc3c(F)cccc3F)c2)c2ccccc2n1CC(=O)O,IC50,[2],21 nM
Cc1c(-c2ccc(=O)n(Cc3cccc(F)c3F)c2)c2cc(F)ccc2n1CC(=O)O,IC50,[2],0.8 nM
Cc1c(Cc2ccc(=O)n(Cc3cccc(F)c3)n2)c2cc(F)ccc2n1CC(=O)O,IC50,[2],8 nM
Cc1c(Cc2ccc(=O)n(CC(F)(F)F)c2)c2cc(F)ccc2n1CC(=O)O,clearance,[6],7 mL/min/kg
same,IC50,[2],52 nM
same,bioavailability,[7],20%
Cc1c(Cc2ccc(=O)n(Cc3cc(F)ccc3F)n2)c2cc(F)ccc2n1CC(=O)O,IC50,[2],2 nM
Cc1c(-c2cn(Cc3ccccc3)c(=O)c3ccccc23)c2cc(F)ccc2n1CC(=O)O,IC50,[2],14 nM
Cc1c(-c2ccc(=O)n(CC(F)(F)F)c2)c2cc(F)ccc2n1CC(=O)O,IC50,[2],84 nM
Cc1c(Cc2ccc(=O)n(Cc3ccc(F)cc3)n2)c2cc(F)ccc2n1CC(=O)O,IC50,[2],6 nM
Cc1c(-c2ccc(OCCCC(F)(F)F)nc2)c2cc(F)ccc2n1CC(=O)O,IC50,[2],689 nM
Cc1c(-c2ccc(=O)n(Cc3ccccc3)c2)c2cc(F)ccc2n1CC(=O)O,clearance,[6],15 mL/min/kg
same,bioavailability,[7],< 10%
Cc1c(-c2cn(Cc3ccccc3)c(=O)c3c2CCCC3)c2cc(F)ccc2n1CC(=O)O,IC50,[2],192 nM
Cc1c(-c2cn(CCCC(F)(F)F)c(=O)c3ccccc23)c2cc(F)ccc2n1CC(=O)O,inhibition in vivo at 3 mg/kg,Mus musculus [3],30.4%
same,IC50,[2],1 nM
same,clearance,Rattus norvegicus [4],35 mL/min/kg
same,bioavailability,Rattus norvegicus [5],< 5%
Cc1ccc2c(c1)c(-c1ccc(=O)n(CC(F)(F)F)c1)c(C)n2CC(=O)O,IC50,[2],1120 nM
Cc1c(-c2ccc(=O)n(CCCC(F)(F)F)c2)c2cc(F)ccc2n1CC(=O)O,IC50,[2],16 nM
Cc1c(-c2ccc(=O)n(Cc3ccc(F)cc3F)c2)c2cc(F)ccc2n1CC(=O)O,IC50,[2],17 nM
Cc1c(-c2cn(CC(C)(C)C)c(=O)c3ccccc23)c2cc(F)ccc2n1CC(=O)O,inhibition in vivo at 3 mg/kg,Mus musculus [3],47.4%
Cc1c(-c2ccc(=O)n(Cc3c(F)cccc3F)c2)c2cc(F)ccc2n1CC(=O)O,IC50,[2],6 nM
Cc1c(Cc2ccc(=O)n(CCCC(F)(F)F)c2)c2cc(F)ccc2n1CC(=O)O,IC50,[2],150 nM
Cc1c(Cc2ccc(=O)n(CCCC(F)(F)F)n2)c2cc(F)ccc2n1CC(=O)O,IC50,[2],11 nM
COc1ccc2c(c1)c(-c1ccc(=O)n(CC(F)(F)F)c1)c(C)n2CC(=O)O,IC50,[2],2000 nM
Cc1c(Cc2ccc(=O)n(Cc3ccc(F)cc3F)n2)c2cc(F)ccc2n1CC(=O)O,hepatocyte CLint,[8],< 5 µL/min/1e6 cells
same,hepatocyte CLint,[9],< 5 µL/min/1e6 cells
same,hepatocyte CLint,[10],< 5 µL/min/1e6 cells
same,CLH,Hepatocyte [11],< 1 µL/min/µg
same,CL,Rattus norvegicus [12],3.8 mL/min/kg
same,CLH,Hepatocyte [13],< 2.6 µL/min/µg
same,dose excreted at 24 h,[14],> 90%
same,dose excreted at 24 h,[15],27%
same,bioavailability,[16],12%
same,clearance,[17],14 mL/min/kg
same,bioavailability,[18],8%
same,Cmax,[19],716 ng/mL
same,Cmax,[20],246 ng/mL
same,Vd,[21],0.4 L/kg
same,Vd,[22],0.4 L/kg
same,half-life,[23],138 min
same,half-life,[24],138 min
same,clearance,[25],21 mL/min/kg
same,clearance,[26],20 mL/min/kg
Cc1c(-c2ccc(=O)n(C(C)C)c2)c2ccccc2n1CC(=O)O,IC50,[2],556 nM
Cc1c(-c2cn(CC(F)(F)F)c(=O)c3c2CCCC3)c2cc(F)ccc2n1CC(=O)O,IC50,[2],1000 nM
Cc1c(-c2ccc(=O)n(C(C)C)c2)c2cc(F)ccc2n1CC(=O)O,IC50,[2],70 nM

# — ChEMBL document CHEMBL3232705, “Discovery of isoquinolinone indole acetic acids as antagonists of chemoattractant receptor homologous molecule expressed on Th2 cells (CRTH2) for the treatment of allergic inflammatory diseases” (J Med Chem, 2014)
